Sampled rows, rich in hits. Any-hit rate of the full collection: about 2.9%.
ABHD5-PLIN5 inh: ABHD5-PLIN5 protein interaction inhibition | Split G. princeps luciferase complementation, luminescence, 4 h | Q00G26+Q8WTS1 | hit rate 0.78% among 360,000 | inhibition, % at 4 µM | AID 602281;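 active = inhibition above the mean inhibition across every tested compound plus 3 SD, cut at about 22% in these data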
APOBEC3A inh: blocks human APOBEC3A ssDNA deamination; recombinant A3A, FAM/TAMRA ssDNA deamination fluorescence; inhibition, % at 20 µM; hit rate 0.41% among 330,000; AID 493011;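 active = at least 40% inhibition at 20 µM here, with at most 30% in a related deaminase screen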
Target sequence (P31941 whole entry, looked up): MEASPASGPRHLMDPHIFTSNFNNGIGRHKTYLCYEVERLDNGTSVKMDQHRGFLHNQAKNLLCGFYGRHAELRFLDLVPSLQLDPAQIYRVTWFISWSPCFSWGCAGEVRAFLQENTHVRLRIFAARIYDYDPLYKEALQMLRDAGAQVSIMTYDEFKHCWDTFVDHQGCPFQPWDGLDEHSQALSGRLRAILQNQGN
NS3 helicase inh: inhibitors of Hepatitis C virus NS3 helicase. NS3 helicase DNA unwinding, Cy5 molecular beacon fluorescence. inhibition, % at 10.9 µM. hit rate 0.56% among 290,000. AID 1800;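 active = inhibition above the mean of all tested compounds plus 3 SD, set per campaign, cut at about 35% in these data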
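System: HCV NS3 helicase fragment; control set: DMSO and thioflavine S; technique: Cy5 fluorescence at 0 and 60 min, beacon hairpin quenching; reagent: beacon DNA duplex substrate plus ATP; replicates: singlicate; schedule: 1 h reaction at 25 °C, ATP-initiated; medium: MOPS buffer pH 6.5 with MgCl2, DTT, Tween20, BSA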
A3G deaminase: inhibitors of human APOBEC3G DNA deaminase. Q9HC16. recombinant A3G, ssDNA deamination FAM/TAMRA fluorescence. inhibition, % at 20 µM. hit rate 0.28% among 330,000;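 active = inhibition of at least 40% at 20 µM, with no more than 30% in the related APOBEC3A deaminase screen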
PRMT1 FP inh: blocks human protein arginine methyltransferase 1; Q99873; recombinant PRMT1, activity-based probe fluorescence polarization; inhibition, % at 2.79 µM; hit rate 1.3% among 370,000; AID 652257;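 active = inhibition above about 21% made by adding two undisclosed values, limit read from the data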
Target sequence (Q99873 whole entry, looked up): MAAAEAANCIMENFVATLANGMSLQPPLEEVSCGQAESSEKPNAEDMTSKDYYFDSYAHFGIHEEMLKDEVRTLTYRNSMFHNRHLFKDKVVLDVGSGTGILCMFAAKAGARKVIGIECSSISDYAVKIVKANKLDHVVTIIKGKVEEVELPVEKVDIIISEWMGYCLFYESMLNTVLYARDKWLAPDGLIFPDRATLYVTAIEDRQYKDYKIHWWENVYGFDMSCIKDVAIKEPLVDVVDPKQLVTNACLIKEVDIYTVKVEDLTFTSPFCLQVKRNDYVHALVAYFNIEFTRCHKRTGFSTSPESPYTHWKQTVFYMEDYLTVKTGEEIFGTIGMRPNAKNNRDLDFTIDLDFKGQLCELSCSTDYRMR
core dimer inh: HCV core protein dimerization inhibition. inhibition, % at 5 µM. TR-FRET GST/Flag-core106 dimerization, 1536-well. AID 1899. hit rate 0.33% among 300,000;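 active = inhibition above the mean of all tested compounds plus 3 SD, set per screening campaign, cut at about 45% in these data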
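Assay system: GST-tagged and Flag-tagged HCV core protein residues 1-106 / Times: compound-protein-antibody incubation 4 h at 22.5 °C / Signal: time-resolved FRET, ex 340 nm, em 617 and 671 nm / Evaluation: % inhibition based on acceptor/donor emission ratio / Benchmarks: wells lacking GST-core106 and wells with excess unlabelled core106 / Repeats: singlicate, one well per compound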
PRMT1 inh conf: confirmation of human PRMT1 inhibitors | hit rate 42% among 3,300 | inhibition, % at 2.79 µM | recombinant His-PRMT1, activity-based probe fluorescence polarization | shares compounds with PRMT1 FP inh;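 active = mean inhibition across replicates above the hit cutoff derived for the earlier primary screen, cut at about 22% in these data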
Hits are given with their value; n = inactive; x = no result shown.

SMILES | ABHD5-PLIN5 inh | APOBEC3A inh | NS3 helicase inh | A3G deaminase | PRMT1 FP inh | core dimer inh | PRMT1 inh conf
O=C(COC(=O)/C=C/c1cccc(F)c1)NC(=O)NCc1ccccc1 | n | n | x | n | n | x | x
O=C(Cc1ccc(S(=O)(=O)N2CCOCC2)s1)Nc1ccc(N2CCOCC2)cc1 | n | n | n | n | n | n | x
CCOC(=O)C1=C(N)Oc2c(c(=O)[nH]c3ccccc23)C1c1ccccc1 (centres undefined) | n | n | n | n | 58 | n | n
CC(=O)Nc1ccc(-c2csc(N/N=C(/C)c3ccccc3)n2)cc1 | n | n | n | n | n | n | x
Cc1cccc(C)c1NC(=O)CNC(=O)c1cncc(Br)c1 | n | n | n | n | n | n | x
ON=Cc1ccnc2ccccc12 | n | x | x | x | n | x | x
CCC(C)Nc1nc(C)nc2c1nnn2Cc1ccccc1 (centres undefined) | x | x | x | x | n | x | x
C/C=C/COC(=O)c1[nH]c2c(c1C)C(=O)CC(c1ccc(N(C)C)cc1)C2 (centres undefined) | n | n | n | n | n | n | x
CC1(C)CC(=O)C=C(NNC(=O)c2ccccc2)C1 | n | n | n | n | n | n | x
NC(=O)c1c(NC(=O)C2COc3ccccc3O2)sc2c1CCN(Cc1ccccc1)C2 (centres undefined) | n | n | n | n | n | n | x
O=C(NCC(F)(F)F)c1ccc(S(=O)(=O)N2CCN(C(=O)C3CCCO3)CC2)cc1 (centres undefined) | n | n | x | n | 70 | x | n
CC(C)C[C@H]1COc2cc(N3CCSCC3)ccc2S(=O)(=O)N1C | x | x | x | x | n | x | x
COc1ccc(C(c2nnnn2Cc2ccccc2)N2CCN(C/C=C/c3ccccc3)CC2)cc1 (centres undefined) | n | x | x | x | n | x | x
Cc1nnc(N2C(=O)C(O)=C(C(=O)c3ccco3)C2c2ccc(F)cc2)s1 (centres undefined) | n | n | n | n | 40 | n | n
Cc1c(N)cc(N)cc1C(=O)O | n | n | n | n | 32 | n | n
CC(=O)Nc1ccc(S(=O)(=O)NCC(=O)NNC(=O)c2csc(N3CCOCC3)n2)cc1 | n | n | x | n | 52.3 | n | n
C[C@H]1CN([C@@H](C)CO)C(=O)c2cc(Br)cnc2O[C@H]1CN(C)S(=O)(=O)c1ccccc1F | n | x | x | x | n | x | x
Cc1ccc(NS(=O)(=O)c2cccc(C(=O)NC3CCN(Cc4ccccc4)CC3)c2)cc1 | n | x | x | x | n | x | x
COc1ccc(C=Cc2ccc3ccccc3n2)c(OC)c1 | n | x | x | x | 147 | x | n
C(=N\N1CCOCC1)/c1cn(-c2ccccc2)nc1-c1ccccc1 | n | n | n | n | 96 | n | n
COc1ccccc1NC(=O)CSc1nccc(-c2ccco2)n1 | n | n | x | n | 32 | x | n
CCOc1ccc(S(=O)(=O)NCCC(=O)N(CC)CC(=O)Nc2c(F)cccc2F)cc1 | n | n | x | n | n | n | x
COc1ccc(C(=O)C[n+]2ccc3c(c2)nc(Cc2ccccc2)n3C)cc1 | x | x | x | x | 29 | x | n
O=C(N/C(=C\c1cn(-c2ccccc2)nc1-c1ccccc1)C(=O)N1CCOCC1)c1ccccc1 | x | n | n | n | x | n | x
O=c1nc2s/c(=C\c3ccc(-c4ccccc4[N+](=O)[O-])o3)c(=O)n2nc1-c1ccccc1 | n | x | 43 | x | 59 | x | n
SMILES | ABHD5-PLIN5 inh | APOBEC3A inh | NS3 helicase inh | A3G deaminase | PRMT1 FP inh | core dimer inh | PRMT1 inh conf
Cc1cc(N/N=C/c2cccc(Cl)c2)nc(NCc2ccccc2)n1 | n | n | n | n | n | n | x
CC[n+]1c(/C=C2/C=C(C)CC(C)C2)sc2ccccc21 (centres undefined) | n | n | n | n | 28 | n | n
O=C(COC(=O)c1ccc(F)cc1F)Nc1ccc2c(c1)OCO2 | n | x | x | x | n | x | x
O=C(/C=C/c1ccccc1)CCN1CCOCC1 | n | x | x | x | 27 | x | 58
CCOC(=O)C1=CCC(c2ccc(Cl)cc2)N(S(=O)(=O)c2ccc(C)cc2)C1 (centres undefined) | n | x | x | x | n | x | x
Cc1ccc(S(=O)(=O)N2CC3=C(C2)C2CC2(C)C3)cc1 (centres undefined) | n | x | x | x | n | x | x
Cc1c(O)nc(SCC(=O)Nc2cccc(C(F)(F)F)c2)n(-c2ccccc2)c1=O | n | n | n | n | 94.8 | x | 75.1
COc1cccc(OCC(O)CN2CCC(CN3C(=O)c4cccc5cccc(c45)C3=O)CC2)c1 (centres undefined) | n | n | n | n | n | n | x
CCc1c(O)nc(SCC(=O)Nc2ccccc2)n(-c2ccccc2C)c1=O | n | x | x | x | 36 | x | n
O=CN(/C=C1\Sc2ccccc2C1=O)Cc1ccccc1 | n | n | n | n | 56 | n | n
Cc1cc2nc(-c3ccco3)c(Cc3ccccc3C(F)(F)F)n2c(C)c1Br | 40 | x | x | x | 36 | x | n
Clc1cccc(Cc2c(-c3ccco3)nc3c4ccccc4ccn23)c1 | n | x | x | x | 25 | x | n
CN1CCCC(OC(=O)c2ccc(S(=O)(=O)N(C)C)cc2)C1 (centres undefined) | n | n | n | n | 34 | n | n
COc1ccc(S(=O)(=O)N2CCOCC2)cc1NC(=O)c1cc2c(s1)CCCC2 | n | n | n | n | n | n | x
Oc1ccc(CNc2ccccc2Cl)c2cccnc12 | x | x | x | x | 56 | x | 65
CSCCC(c1nnnn1C1CCCCC1)N1CCN(C/C=C/c2ccccc2)CC1 (centres undefined) | n | x | x | x | n | x | x
Oc1cccc(/C=N/N=C/c2cccc(O)c2O)c1O | n | n | n | n | n | n | x
Cn1c(CNc2ccc(O)cc2)nc2ccccc21 | n | n | n | n | 39 | n | n
COC(=O)c1ccc2nc(-c3ccco3)c(Cc3ccsc3)n2c1 | x | x | x | x | 33 | x | 37
CCc1c(O)nc(SCC(=O)Nc2c(C)cccc2C)n(-c2ccc(F)cc2)c1=O | n | x | x | x | n | x | x
CCOC(=O)c1c(CSC(=N)N)n(C)c2cc(Br)c(OC(C)=O)cc12 | n | n | n | n | n | n | x
COc1ccc(C(=S)N2CCCCCC2)cc1 | n | n | n | n | 26 | n | n
CC[C@]12c3[nH]c4ccc(OC)cc4c3CCN1C(=O)C(CC(=O)NCCC1=CCCCC1)C[C@@H]2C(=O)N1CCN(C(=O)C2CC2)CC1 (some centres undefined) | n | n | x | n | n | x | x
O=C(c1ccc(F)cc1)N1CCC(C(=O)N2CCN(c3ncccn3)CC2)CC1 | n | n | x | n | n | x | x
NC(=O)CC(NSc1ccccc1[N+](=O)[O-])C(=O)O (centres undefined) | n | n | n | n | 34 | n | 23

Assay outcomes: PubChem BioAssay, several laboratories
